From ChEMBL document CHEMBL1142551, “Acylamido analogs of endocannabinoids selectively inhibit cancer cell proliferation” (Bioorg Med Chem, 2008)
Calls of active or inactive are those of the source. The rule behind the calls is not given here.

Assays:
[1] = Antiproliferative activity against human WI38 cells at 10 uM after 48 hrs relative to control; assay type: cell-based; settings: wi-38, 48 h
How it was run: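 WI-38 embryonic lung fibroblasts grown in DMEM with 10% FBS and passaged with trypsin. Plated in 96-well format and exposed to a single 10 µM concentration, with DMSO vehicle. CellTiter-Glo luminescence read 48 h after treatment, four replicates. Values given as percent of control ± SD.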

RAW264.7 = assay: Antiproliferative activity against mouse RAW264.7 cells at 10 uM after 48 hrs relative to control; assay type: functional
How it was run: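 RAW264.7 cells grown in RPMI with 10% FBS and passaged by scraping. Seeded in 96-well plates, treated at 10 µM 24 h after seeding, four replicates. CellTiter-Glo ATP luminescence read 48 h after treatment; results given as percent of vehicle-treated control with SD.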

HTB126 [2] = assay: Antiproliferative activity against human HTB126 cells at 0.1 to 1.0 uM after 48 hrs by luciferase assay relative to control; assay type: functional, cell-based
How it was run: (§1)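 Matched breast lines from the same donor: HTB-125 (normal) and HTB-126 (tumor), seeded in 96-well plates and treated 24 h after seeding, DMSO vehicle. CellTiter-Glo ATP luminescence read 48 h after treatment. Four replicates per point over a dose series; values expressed as percent of vehicle-treated wells.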

HTB126 [3] = assay: (§2) Antiproliferative activity against human HTB126 cells at 10 uM after 48 hrs by luciferase assay relative to control; assay type: functional
How it was run: (§3)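 HTB-126 cells, with matched normal HTB-125 from the same donor, in DMEM with 10% FBS. Cells seeded in 96-well plates and treated 24 h after seeding across a dose range, four replicates per point. CellTiter-Glo ATP luminescence read 48 h after treatment; values given as percent of vehicle (DMSO) wells.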

HTB126 [4] = assay: Antiproliferative activity against human HTB126 cells assessed as […] at 10 uM after 48 hrs by luciferase assay; assay type: functional, cell-based
How it was run: (§4)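 HTB-126 human breast tumour cells, 2000 cells/well in 24-well plates, grown 24 h, then given vehicle or agent at 10 µM final (diluted from a DMSO stock), N = 6. Parallel plates assayed at successive times after treatment by CellTiter-Glo luciferase ATP luminescence, read 15 min after adding an equal volume of reagent; raw units reported.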

[5] = Antiproliferative activity against human HTB125 cells at 0.1 to 1.0 uM after 48 hrs by luciferase assay relative to control; assay type: cell-based; settings: htb125, 48 h; how it was run: as §1
HTB126 [6] = assay: Antiproliferative activity against human HTB126 cells assessed as fluorescence units at 10 uM after 48 hrs by luciferase assay in presence of rimonabant; assay type: functional, cell-based
How it was run: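 HTB-126 tumor breast cells in 96-well plates. Rimonabant (10 µM) added 30 min before the test agent (10 µM). CellTiter-Glo luminescence read 48 h later, four replicates. Values reported as raw fluorescence units rather than percent, because there are two control treatments.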

HTB126 [7] = assay: Antiproliferative activity against human HTB126 cells assessed as […] at 10 uM after 72 hrs by luciferase assay; assay type: functional, cell-based; how it was run: as §4
HTB126 [8] = assay: Antiproliferative activity against human HTB126 cells assessed as […] at 10 uM after 24 hrs by luciferase assay; assay type: functional, cell-based; how it was run: as §4
HeLa = assay: Antiproliferative activity against human HeLa cells at 10 uM after 48 hrs relative to control; assay type: functional, cell-based
How it was run: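 HeLa cells grown in DMEM with 10% FBS, seeded in 96-well plates and treated 24 h after seeding. CellTiter-Glo assay run 48 h post-treatment, four replicates per concentration. Results given as mean ± SEM relative to DMSO vehicle.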

RBL-2H3 [9] = assay: Antiproliferative activity against rat RBL2H3 cells at 1 uM treated 1 hr before LPS-challenge assessed after 24 hrs relative to control; assay type: functional
How it was run: (§5)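 RBL-2H3 mast cells, 500 cells/well in 96-well plates, grown 24 h, medium changed and cells held 4 h. Agent added 1 h before LPS (10 ng/ml), then 24 h further incubation. Cell number by CellTiter-Glo luminescence, n = 3; values given as raw response and as percent of DMSO control.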

RBL-2H3 [10] = assay: Antiproliferative activity against rat RBL2H3 cells at 10 uM treated 1 hr before LPS-challenge assessed after 24 hrs relative to control; assay type: functional; how it was run: as §5
RBL-2H3 [11] = assay: Antiproliferative activity against rat RBL2H3 cells at 0.1 uM treated 1 hr before LPS-challenge assessed after 24 hrs relative to control; assay type: functional; how it was run: as §5
HTB126 [12] = assay: Antiproliferative activity against human HTB126 cells assessed as […] at 10 uM after 96 hrs by luciferase assay; assay type: functional, cell-based; how it was run: as §4
[13] = Antiproliferative activity against human HTB125 cells at 10 uM after 48 hrs by luciferase assay relative to control; assay type: cell-based; settings: htb125, 48 h; how it was run: as §1
[14] = as §2; assay type: functional; settings: HTB126, 48 h; how it was run: as §3

SMILES: CCCCCCCCCCCCCCCC(N)=O [PALMITAMIDE]
- Activity [1]: 118%
- Activity (RAW264.7): 100%

SMILES: CCCCCCCCCCCCCCCC(=O)N[C@@H](Cc1ccc(O)cc1)C(=O)O
- Activity (HTB126 [2]): inactive
- Activity (HTB126 [3]): Active
- Activity (HTB126 [4]): Active
- Activity [5]: Non-toxic
- Activity (HTB126 [6]): inactive
- Activity (HTB126 [7]): Active
- Activity (HTB126 [8]): Active

SMILES: CCCCCCCC/C=C\CCCCCCCC(=O)NCCO [OLEOYLETHANOLAMIDE]
- Activity [1]: 140%
- Activity (RAW264.7): 117%

SMILES: CCCCC/C=C\C/C=C\CCCCCCCC(=O)NCCO [LINOLEOYLETHANOLAMIDE]
- Activity [1]: 63%
- Activity (RAW264.7): 100%

SMILES: CCCCCCCC/C=C\CCCCCCCC(=O)NCCc1ccc(O)c(O)c1 [OLEOYL DOPAMINE]
- Activity (HeLa): Active
- Activity [1]: 24%
- Activity (RAW264.7): 7.02%

SMILES: CCCCC/C=C\C/C=C\C/C=C\C/C=C\CCCC(=O)NCCCC(=O)O [ARACHIDONOYL GABA]
- Activity (RBL-2H3 [9]): 120%
- Activity (RBL-2H3 [10]): 15%
- Activity (RBL-2H3 [11]): 100%

SMILES: CCCCC/C=C\C/C=C\C/C=C\CCCCC(=O)NCCc1ccc(O)c(O)c1
- Activity (HeLa): Active
- Activity [1]: 38.3%
- Activity (RAW264.7): 6.1%

SMILES: CCCCC/C=C\C/C=C\C/C=C\CCCCC(=O)NCCO
- Activity [1]: 54%
- Activity (RAW264.7): 87%

SMILES: CCCCC/C=C\C/C=C\C/C=C\CCCCCCC(N)=O
- Activity [1]: 58%
- Activity (RAW264.7): 82%

SMILES: CCCCC/C=C\C/C=C\C/C=C\C/C=C\CCCC(=O)NCCc1ccc(O)c(O)c1 [ARACHIDONOYL DOPAMINE]
- Activity (RBL-2H3 [9]): 70%
- Activity (RBL-2H3 [10]): 14%
- Activity [1]: 22.1%
- Activity (RAW264.7): 2.33%
- Activity (RBL-2H3 [11]): 110%

SMILES: CC/C=C\C/C=C\C/C=C\CCCCCCCC(N)=O [LINOLENAMIDE]
- Activity [1]: 85%
- Activity (RAW264.7): 126%

SMILES: CCCCC/C=C\C/C=C\C/C=C\C/C=C\CCCCCC(=O)NCCc1ccc(O)c(O)c1
- Activity (HeLa): Active
- Activity [1]: 25.7%
- Activity (RAW264.7): 4.32%

SMILES: CCCCCCC(C)(C)c1cc(O)c2c(c1)OC(C)(C)[C@@H]1CC=C(C(=O)O)C[C@@H]21
- Activity (HTB126 [12]): Active
- Activity (HeLa): Active
- Activity (HTB126 [4]): Active
- Activity (HTB126 [7]): Active
- Activity (HTB126 [8]): Active

SMILES: CCCCCCCCCCCCCCCC(=O)NCC(=O)O [PALMITOYL GLYCINE]
- Activity (RBL-2H3 [9]): 110%
- Activity (RBL-2H3 [10]): 110%
- Activity (HeLa): Active
- Activity (RBL-2H3 [11]): 130%

SMILES: CCCCCCCC/C=C\CCCCCCCC(N)=O [OLEAMIDE]
- Activity [1]: 94%
- Activity (RAW264.7): 134%

SMILES: CCCCCCCCCCCCCCCC(=O)NCCO [PALMIDROL]
- Activity [1]: 130%
- Activity (RAW264.7): 66%

SMILES: CCCCC/C=C\C/C=C\C/C=C\CCCCC(N)=O
- Activity [1]: 33%
- Activity (RAW264.7): 94%

SMILES: CCCCC/C=C\C/C=C\C/C=C\CCCCCCC(=O)NCCc1ccc(O)c(O)c1
- Activity (HeLa): Active
- Activity [1]: 25.5%
- Activity (RAW264.7): 5.72%

SMILES: CCCCC/C=C\C/C=C\C/C=C\CCCCCCC(=O)NCCO
- Activity [1]: 54%
- Activity (RAW264.7): 70%

SMILES: CCCCC/C=C\C/C=C\C/C=C\C/C=C\CCCC(N)=O [ARACHIDONAMIDE]
- Activity [1]: 58%
- Activity (RAW264.7): 91%

SMILES: CCCCCCCCCCCCCCCC(=O)NCCCC(=O)O [PALMITOYL GABA]
- Activity (RBL-2H3 [9]): 100%
- Activity (RBL-2H3 [10]): 100%
- Activity (RBL-2H3 [11]): 120%

SMILES: CCCCC/C=C\C/C=C\C/C=C\C/C=C\CCCCCC(N)=O
- Activity [1]: 61%
- Activity (RAW264.7): 91%

SMILES: CCCCCCCCCCCCCCCC(=O)NCCc1ccc(O)c(O)c1 [PALMITOYL DOPAMINE]
- Activity (RBL-2H3 [9]): 50%
- Activity (RBL-2H3 [10]): 15%
- Activity [13]: Not Active
- inhibition at 10 µM [14]: 80%
- Activity [1]: 41.6%
- Activity (RAW264.7): 11.1%
- Activity (RBL-2H3 [11]): 130%

SMILES: CCCCC/C=C\C/C=C\C/C=C\C/C=C\CCCC(=O)N[C@@H](C)C(=O)O
- Activity (RBL-2H3 [9]): 160%
- Activity (RBL-2H3 [10]): 50%
- Activity (RBL-2H3 [11]): 120%

SMILES: CCCCC/C=C\C/C=C\C/C=C\C/C=C\CCCCCC(=O)NCCO
- Activity [1]: 24%
- Activity (RAW264.7): 65%

SMILES: CCCCCCCCCCCCCCCC(=O)N[C@@H](C)C(=O)O
- Activity (RBL-2H3 [9]): 90%
- Activity (RBL-2H3 [10]): 10%
- Activity (RBL-2H3 [11]): 110%

SMILES: CCCCC/C=C\C/C=C\C/C=C\C/C=C\CCCC(=O)NCC(=O)O [ARACHIDONOYL GLYCINE]
- Activity (RBL-2H3 [9]): 130%
- Activity (RBL-2H3 [10]): 21%
- Activity (RBL-2H3 [11]): 130%

SMILES: CCCCC/C=C\C/C=C\C/C=C\C/C=C\CCCC(=O)NCCO [ANANDAMIDE]
- Activity [1]: 74%
- Activity (RAW264.7): 110%

SMILES: COc1ccc2c(c1)c(CC(=O)O)c(C)n2C(=O)c1ccc(Cl)cc1 [INDOMETHACIN]
- Activity [1]: 144%
- Activity (RAW264.7): 177%
